Source: PubChem BioAssay (several laboratories)
In the library only some 1.6% were active in any assay of this set; here they are far more common.
SR-BI DiI-HDL act = activators of SR-BI mediated HDL lipid uptake; CHO ldlA[mSR-BI] cells, DiI-HDL uptake fluorescence, 3 h; 100 = double the neutral-control signal; activation, % at 12.5 µM; actives 0.096% (n = 320,000);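 active = mean replicate activation of at least 60% and every replicate at or above 60%; inconclusive = mean or all-replicate condition met, but not both; inactive = mean below 60% and not all replicates reaching 60%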;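 note: 0% = median plate neutral-control signal and 100% = twice that signal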
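system = CHO ldlA[mSR-BI] cells, LDL receptor-null, SR-BI overexpressing | medium = Ham's F12 with 0.5% BSA, HEPES 25 mM, pH 7.4 | probe or stimulus = DiI-HDL 10 µg/mL | compound dosing = single-point compound dose | incubation = compound exposure 3 h, 37 °C | technique = DiI fluorescence, bottom read | read-out = cell-associated DiI fluorescence as measure of HDL uptake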
Vif inh = blocks HIV Vif function; actives 0.35% (n = 340,000); inhibition, % at 7.49 µM; HEK293T cells, Vif self-association by quenched fluorescence, imaging, 24 h; in the data active = inhibition above about 50%, passing the limit was not always enough; inconclusive = no clear call, values can overlap the other calls; inactive = below about 31%
A1 inh = inhibitors of the anti-apoptotic protein A1, read as caspase activation | MEF A1-2A-BIM cells, Caspase-Glo 3/7 luminescence, 3 h; percent of clofoctol response, vehicle zero | caspase activation, % (concentration not given with the values) | actives 0.066% (n = 330,000);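 active = over half of replicate activation scores above 10%, or exactly half above 10 with the replicate mean above 10; inconclusive = replicate mean below 10 yet half the replicates above 10; inactive = over half of replicates below 10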
SR-BI DiI inh = inhibitors of mouse SR-BI mediated HDL lipid uptake; Q61009; ldlA[mSR-BI] CHO cells, DiI-HDL uptake fluorescence, 3 h; inhibition, % at 12.5 µM; actives 0.96% (n = 320,000); AID 488896;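 active = mean replicate inhibition of at least 70% and a set share of replicates each scoring 70 or more; inconclusive = meets just one of the two criteria; inactive = fails both criteria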;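 note: 0% = median of neutral control wells and 100% = median of positive control wells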
Target sequence (Q61009 whole entry, looked up): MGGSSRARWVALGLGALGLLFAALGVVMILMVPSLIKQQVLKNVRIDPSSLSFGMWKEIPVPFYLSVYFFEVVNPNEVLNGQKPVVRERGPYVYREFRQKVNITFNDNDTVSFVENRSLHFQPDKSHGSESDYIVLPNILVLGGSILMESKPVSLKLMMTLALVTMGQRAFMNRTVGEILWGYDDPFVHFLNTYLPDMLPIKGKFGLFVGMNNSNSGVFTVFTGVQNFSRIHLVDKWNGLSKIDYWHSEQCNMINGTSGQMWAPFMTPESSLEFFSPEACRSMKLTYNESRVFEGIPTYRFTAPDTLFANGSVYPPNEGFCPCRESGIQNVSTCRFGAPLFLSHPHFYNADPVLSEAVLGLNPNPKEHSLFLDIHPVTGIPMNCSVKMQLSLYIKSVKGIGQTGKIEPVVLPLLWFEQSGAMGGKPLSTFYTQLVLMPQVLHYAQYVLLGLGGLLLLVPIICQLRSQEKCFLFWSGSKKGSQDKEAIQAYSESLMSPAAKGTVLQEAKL
H9c2 TAG inh = inhibitors of triacylglycerol accumulation. AID 651582. inhibition, % at 12.5 µM. H9c2 cells, Nile Red lipid (TAG) fluorescence; cells loaded with 200 µM oleic acid. actives 0.66% (n = 230,000);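 active = pattern-corrected inhibition of lipid staining of at least 50% with the nuclear-stain viability signal not falling by more than 50%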;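 note: 0% = DMSO wells and 100% = triacsin C control wells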
DiI quencher = quenches DiI-HDL fluorescence, an SR-BI assay artifact. actives 20% (n = 470). AID 540326. AC50, µM (doses to about 35 µM), inactives show at the top dose activity change, negative = quenching. cell-free DiI-HDL fluorescence quenching, 30 min. shares compounds with SR-BI DiI inh;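 active = quenching, a falling signal, with AC50 below a set limit tied to the top valid dose, actives reach about 32 µM in these data; inconclusive = no clear call, values can overlap the other calls; inactive = rising signal, and the rest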
* marks the source's active call; other numbers are inactive results; u = inconclusive; x = not tested or not shown.

SMILES	SR-BI DiI-HDL act	Vif inh	A1 inh	SR-BI DiI inh	H9c2 TAG inh	DiI quencher
Cc1ccc(-c2ccc(/C=C3\SC(N4CCOCC4)=NC3=O)o2)cc1	-23	6	0	23	132	x
O=C(CSc1nc2ccccc2[nH]1)Nc1nc(-c2cccc(Br)c2)cs1	18	2	0	-18	x	x
OC1CCN(c2cc(-c3ccccc3)nc3cc(-c4ccc(F)cc4)nn23)CC1	-72	-8	1	72*	x	6%
CCc1cc(=O)oc2c3c(cc(OCC(=O)NCc4ccco4)c12)OC(C)(C)CC3	-76	-17	0	u	x	0%
COc1ccccc1CN(C)C(=O)COC(=O)c1ccc(Cl)nc1	2	1	1	-2	-1	x
O=S(=O)(CS(=O)(=O)c1ccccc1)c1ccccc1	35	-1	x	-35	-1	x
CC(C)CN(C(=O)COC(=O)C12CC3CC(CC(O)(C3)C1)C2)C1CCS(=O)(=O)C1 (configuration not stated)	-9	0	0	9	5	-6%
COC(=O)COc1ccc(/C=C2/SC(=O)N(CC(=O)N3CCCC3)C2=O)cc1Br	8	0	-1	-8	-7	x
Cc1cc(C)cc(N(CCC#N)C(=O)COC(=O)CCc2c[nH]c3ccccc23)c1	-74	-4	-1	u	25	-13%
Cc1cc(C(=O)CN2C(=O)C(=O)N(CCC3=CCCCC3)C2=O)c(C)n1C	-53	0	0	53	3	x
CN(C)CCNC(=O)c1ccc2c(c1)N(Cc1ccc(F)cc1)CCS2	-25	5	0	25	-7	x
CSc1ccccc1OCc1cc(C(=O)N2CCN3CCCC3C2)no1 (configuration not stated)	-18	-5	1	18	x	x
CCN(CC(=O)NCc1cccs1)CC(=O)Nc1ccccc1C	6	-1	1	-6	11	x
Cc1cc(C)nc(Nc2n[nH]c(-c3ccc(C(C)(C)C)cc3)n2)n1	-108	-28	0	108*	17	11µM*
COc1ccc(Br)cc1CN1CCC(N2CCCC2)CC1	20	-1	1	-20	x	x
O=C(Nc1cccc(C(=O)O)c1)/C(=C\c1ccc2c(c1)OCO2)NC(=O)c1ccco1	14	-15	-1	-14	-1	x
O=C(c1ccc(S(=O)(=O)NCc2ccco2)cc1)N1CCN(Cc2ccc3c(c2)OCO3)CC1	-71	-4	0	u	-3	0%
COc1ccc(CCNC(=O)c2ccc3c(c2)N(Cc2ccc(F)cc2)CCS3)c(OC)c1	-82	4	u	82*	x	-12%
COC(=O)C1=C(C)NC(=O)NC1c1ccc(OC)c(OC)c1 (configuration not stated)	x	3	x	x	1	x
COc1ccccc1CNC(=O)C1CCN(C(=O)c2sccc2-n2cccc2)CC1	-71	5	0	u	x	-2%
Cc1ccc(S(=O)(=O)NCCc2cc3ccc(C)cc3[nH]c2=O)cc1	12	-12	1	-12	x	x
CCCCn1c(N)c(N(CC)C(=O)C2COc3ccccc3O2)c(=O)[nH]c1=O (configuration not stated)	3	-2	x	-3	-4	x
COc1ccc(CCN2CC(C(=O)NCc3cc(C(C)C)no3)CCC2=O)cc1 (configuration not stated)	12	-3	x	-12	x	-2%
COc1cc(OC)c(C(=O)OCC(=O)Nc2cccc(S(=O)(=O)NC3=NCCCCC3)c2)cc1OC	-13	-1	x	13	-2	x
COc1cc(NC(=O)c2cc(-n3cnnc3)ccc2Cl)cc(OC)c1	-44	-5	0	44	-3	-2%
SMILES	SR-BI DiI-HDL act	Vif inh	A1 inh	SR-BI DiI inh	H9c2 TAG inh	DiI quencher
CC[C@@H](C)[C@H](NC(=O)Cc1c(C)c2cc3c(C)c(C)oc3c(C)c2oc1=O)C(=O)O	-95	-10	2	95*	x	-3%
O=C(c1ccccc1)c1cccn1CC(=O)N1CCCCCC1	16	5	1	-16	-16	x
CC(=O)c1c(C)[nH]c(C(=O)Nc2ccc(C)c(S(=O)(=O)Nc3ccc(C)cc3C)c2)c1C	-83	15	0	83*	7	11%
CCCc1cc(=O)[nH]c(SCC(=O)Nc2cc(S(=O)(=O)N(CC)c3ccccc3)ccc2Cl)n1	-1	-7	2	1	2	x
Cc1onc(-c2ccccc2Cl)c1C(=O)Nc1ccccc1O	x	-20	0	x	x	x
CN(C)CCNc1ncnc2c1ncn2[C@H]1CN(Cc2ccc3c(c2)OCO3)C[C@@H](CO)O1	x	-3	x	x	13	x
O=C(c1ccncc1)N1CCN(S(=O)(=O)c2cccc(C(F)(F)F)c2)CC1	13	-10	0	-13	-12	x
COc1ccc(CN(C)C(=O)CSc2nnc(C3CC3)n2C2CC2)cc1	25	-3	x	-25	-6	x
O=C(OCc1ccccc1)N1CCC2CC1c1cc(-c3ccc(F)cc3)ccc12 (configuration not stated)	x	x	x	x	13	-4%
COc1ccc(C)cc1NC(=O)NNC(=O)c1ccoc1C	0	5	-1	0	-5	x
N#Cc1sc2nc(C3CC3)cc(-c3ccc(Cl)cc3)c2c1N	-71	3	-1	u	x	1%
COc1cc(OC)cc(C(=O)Nc2cccc(NC(=O)c3cc(OC)cc(OC)c3)n2)c1	-82	-12	u	82*	18	6%
COC(=O)[C@]1(Cc2ccccc2)N[C@H](c2ccc(-c3cccc(Cl)c3)cc2)[C@@H]2C(=O)N(C)C(=O)[C@@H]21	9	4	0	-9	11	x
COc1ccc(OC)c(CCNC(=O)c2ccc3c(c2)N(Cc2ccc(F)cc2)CCS3)c1	-82	-13	0	82*	x	-12%
CN1Cc2c(N3CCOCC3)nc(SCc3ccccc3)c(C#N)c2CC1(C)C	6	0	1	-6	x	x
Cc1cccc(N2CCN(C(=O)CN3C(=O)NC4(CCCCCC4)C3=O)CC2)c1C	-73	-1	x	73*	5	-3%
C[C@H]1CN([C@@H](C)CO)C(=O)CCCn2cc(nn2)CO[C@@H]1CN(C)C(=O)Oc1ccccc1	x	7	x	x	x	x
O=C(O)CC(C(=O)Nc1cccc(C(F)(F)F)c1)C1CCCO1 (configuration not stated)	17	15	-1	-17	0	-3%
